The source made the active and inactive calls. The rule behind the calls is not given here.
How the values were obtained:
[1] = target: T1, 5-hydroxytryptamine receptor 6 (Homo sapiens, UniProt P50406); test: Displacement of [3H]-LSD from human 5-HT6 receptor expressed in HEK293 cells by microbeta liquid scintillation counting; type: cell-based
Outline: (§1)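 Ki values reported as the mean of two independent radioligand binding experiments.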

[2] = target: T1, 5-hydroxytryptamine receptor 6; test: Inhibition of 5-HT6 receptor (unknown origin)
[3] = species on record: Homo sapiens; test: Selectivity ratio of Ki for human 5-HT1A receptor expressed in HEK293 cells to Ki for human 5-HT6 receptor expressed in HEK293 cells; type: cell-based
[4] = target: 5-hydroxytryptamine receptor 2A (Homo sapiens, UniProt P28223); test: Displacement of [3H]-Ketanserin from human 5-HT2A receptor expressed in HEK293 cells by microbeta liquid scintillation counting; type: cell-based; outline: as §1
5-hydroxytryptamine receptor 2A, sequence (P28223 whole entry): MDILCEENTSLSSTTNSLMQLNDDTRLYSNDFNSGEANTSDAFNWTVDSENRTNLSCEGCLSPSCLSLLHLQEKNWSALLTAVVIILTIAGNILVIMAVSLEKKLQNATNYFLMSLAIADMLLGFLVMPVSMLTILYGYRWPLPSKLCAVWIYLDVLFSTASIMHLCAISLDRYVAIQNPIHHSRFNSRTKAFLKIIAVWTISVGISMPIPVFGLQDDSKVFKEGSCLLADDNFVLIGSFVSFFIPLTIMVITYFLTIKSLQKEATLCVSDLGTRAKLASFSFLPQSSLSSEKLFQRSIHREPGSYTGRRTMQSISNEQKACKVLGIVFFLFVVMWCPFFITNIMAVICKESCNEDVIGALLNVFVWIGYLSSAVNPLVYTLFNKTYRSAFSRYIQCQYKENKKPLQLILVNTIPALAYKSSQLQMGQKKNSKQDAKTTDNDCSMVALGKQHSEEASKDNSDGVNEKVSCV

[5] = target: T2, 5-hydroxytryptamine receptor 1A (Homo sapiens, UniProt P08908); test: Displacement of [3H]-8-OH-DPAT from human 5-HT1A receptor expressed in HEK293 cells by microbeta liquid scintillation counting; type: cell-based; outline: as §1
T2 sequence (P08908 whole entry): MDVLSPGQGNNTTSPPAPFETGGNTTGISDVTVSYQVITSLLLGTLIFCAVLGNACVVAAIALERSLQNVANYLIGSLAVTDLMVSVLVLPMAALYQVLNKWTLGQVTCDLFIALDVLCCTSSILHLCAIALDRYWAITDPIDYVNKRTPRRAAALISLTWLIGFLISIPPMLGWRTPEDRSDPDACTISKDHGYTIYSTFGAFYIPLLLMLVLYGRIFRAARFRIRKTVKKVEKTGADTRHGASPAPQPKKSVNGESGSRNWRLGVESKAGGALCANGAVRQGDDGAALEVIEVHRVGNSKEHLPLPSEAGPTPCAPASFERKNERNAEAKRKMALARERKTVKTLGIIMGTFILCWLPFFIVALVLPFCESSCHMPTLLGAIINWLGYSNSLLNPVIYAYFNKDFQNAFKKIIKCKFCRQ

[6] = target: 5-hydroxytryptamine receptor 7 (Homo sapiens, UniProt P34969); test: Displacement of [3H]-5-CT from human 5-HT7B receptor expressed in HEK293 cells by microbeta liquid scintillation counting; type: cell-based; outline: as §1
5-hydroxytryptamine receptor 7, sequence (P34969 whole entry): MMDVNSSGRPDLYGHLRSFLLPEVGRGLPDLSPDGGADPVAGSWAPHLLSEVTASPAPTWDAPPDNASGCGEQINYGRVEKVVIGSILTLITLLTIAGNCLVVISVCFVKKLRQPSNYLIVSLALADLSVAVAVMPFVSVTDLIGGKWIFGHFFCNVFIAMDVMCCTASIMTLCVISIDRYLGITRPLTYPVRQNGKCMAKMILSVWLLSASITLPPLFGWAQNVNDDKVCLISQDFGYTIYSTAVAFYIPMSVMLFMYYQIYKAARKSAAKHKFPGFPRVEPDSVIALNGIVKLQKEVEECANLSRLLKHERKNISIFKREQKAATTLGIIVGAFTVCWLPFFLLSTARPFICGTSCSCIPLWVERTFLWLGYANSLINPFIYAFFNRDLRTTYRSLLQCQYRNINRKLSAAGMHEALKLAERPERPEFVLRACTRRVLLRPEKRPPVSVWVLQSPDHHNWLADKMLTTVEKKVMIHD

[7] = species on record: Homo sapiens; test: Selectivity ratio of Ki for human 5-HT7B receptor expressed in HEK293 cells to Ki for human 5-HT6 receptor expressed in HEK293 cells; type: cell-based
[8] = target: D(2) dopamine receptor (Homo sapiens, UniProt P14416); test: Displacement of [3H]-Raclopride from human D2L receptor expressed in HEK293 cells by microbeta liquid scintillation counting; type: cell-based; outline: as §1
D(2) dopamine receptor, sequence (P14416 whole entry): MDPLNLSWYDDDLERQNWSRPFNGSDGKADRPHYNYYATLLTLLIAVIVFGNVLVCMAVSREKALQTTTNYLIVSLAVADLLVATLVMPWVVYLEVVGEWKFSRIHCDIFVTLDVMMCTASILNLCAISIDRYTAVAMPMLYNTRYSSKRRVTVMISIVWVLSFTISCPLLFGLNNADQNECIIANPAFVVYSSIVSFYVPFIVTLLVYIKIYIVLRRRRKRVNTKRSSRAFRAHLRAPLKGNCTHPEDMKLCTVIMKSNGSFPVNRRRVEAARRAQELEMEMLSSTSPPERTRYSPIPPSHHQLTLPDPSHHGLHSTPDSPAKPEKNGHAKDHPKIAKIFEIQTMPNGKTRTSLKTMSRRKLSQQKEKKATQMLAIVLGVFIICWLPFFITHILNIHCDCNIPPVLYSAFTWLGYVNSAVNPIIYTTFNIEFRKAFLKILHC

[9] = species on record: Homo sapiens; test: Selectivity ratio of Ki for human D2L receptor expressed in HEK293 cells to Ki for human 5-HT6 receptor expressed in HEK293 cells; type: cell-based
[10] = species on record: Homo sapiens; test: Selectivity ratio of Ki for human 5-HT2A receptor expressed in HEK293 cells to Ki for human 5-HT6 receptor expressed in HEK293 cells; type: cell-based
[11] = tested on: Rattus norvegicus; test: Antidepressant activity in Sprague-Dawley rat assessed as increase in climbing time at 3 mg/kg, ip adminstered 60 mins prior to testing measured for 5 mins by forced swimming test; type: functional, organism-based
Outline: (§2)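 Modified forced swim test in rats, compounds given i.p.; immobility and climbing times scored against a vehicle-treated group; N = 7–8 animals per group; mean ± SEM.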

[12] = tested on: Rattus norvegicus; test: Cognitive enhancing effect in Sprague-Dawley rat assessed as reversal of PCP induced memory deficit at 0.3 to 1 mg/kg, ip administered 1 hour and 15 mins before familiarization phase by novel object recognition test; type: functional, organism-based
Outline: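 Novel object recognition in rats with PCP-induced memory deficit; compounds given i.p.; groups compared with vehicle and with PCP; N = 7–12 animals per group; mean ± SEM.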

[13] = tested on: Rattus norvegicus; test: Antidepressant activity in Sprague-Dawley rat assessed as reduction in immobility time at 3 mg/kg, ip adminstered 60 mins prior to testing measured for 5 mins by forced swimming test; type: functional, organism-based; outline: as §2
[14] = target: 5-hydroxytryptamine receptor 6 (Rattus norvegicus, UniProt P31388); test: Displacement of [3H]Lu AE60157 from rat brain 5-HT6 receptor
5-hydroxytryptamine receptor 6 (Rattus norvegicus, UniProt P31388), sequence (P31388 whole entry): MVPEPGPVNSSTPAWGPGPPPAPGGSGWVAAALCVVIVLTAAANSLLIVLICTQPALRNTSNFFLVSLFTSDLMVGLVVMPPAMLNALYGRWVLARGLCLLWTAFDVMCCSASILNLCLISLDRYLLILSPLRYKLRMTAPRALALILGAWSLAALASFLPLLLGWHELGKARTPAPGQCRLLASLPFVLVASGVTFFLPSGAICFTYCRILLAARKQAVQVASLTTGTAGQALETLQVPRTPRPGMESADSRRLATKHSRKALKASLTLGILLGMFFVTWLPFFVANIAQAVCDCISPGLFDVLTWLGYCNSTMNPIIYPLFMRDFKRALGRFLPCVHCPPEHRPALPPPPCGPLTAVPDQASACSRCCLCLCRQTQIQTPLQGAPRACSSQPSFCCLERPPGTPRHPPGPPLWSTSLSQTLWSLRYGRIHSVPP

[15] = Toxicity in Sprague-Dawley rat assessed as effect on locomotory activity at 0.3 to 3 mg/kg, ip measured for 5 mins by open field test; type: organism-based; conditions: in vivo
[16] = tested on: Rattus norvegicus; test: Antianxietic activity in ip dosed Wistar rat assessed as increase in number of shocks accepted measured for 5 mins by Vogel conflict drinking test; type: functional; conditions: read-out: MED
[17] = tested on: Rattus norvegicus; test: Antianxietic activity in ip dosed Wistar rat assessed as increase in number of licks accepted measured for 5 mins by Vogel conflict drinking test; type: functional; conditions: read-out: MED

T1 sequence (P50406 whole entry): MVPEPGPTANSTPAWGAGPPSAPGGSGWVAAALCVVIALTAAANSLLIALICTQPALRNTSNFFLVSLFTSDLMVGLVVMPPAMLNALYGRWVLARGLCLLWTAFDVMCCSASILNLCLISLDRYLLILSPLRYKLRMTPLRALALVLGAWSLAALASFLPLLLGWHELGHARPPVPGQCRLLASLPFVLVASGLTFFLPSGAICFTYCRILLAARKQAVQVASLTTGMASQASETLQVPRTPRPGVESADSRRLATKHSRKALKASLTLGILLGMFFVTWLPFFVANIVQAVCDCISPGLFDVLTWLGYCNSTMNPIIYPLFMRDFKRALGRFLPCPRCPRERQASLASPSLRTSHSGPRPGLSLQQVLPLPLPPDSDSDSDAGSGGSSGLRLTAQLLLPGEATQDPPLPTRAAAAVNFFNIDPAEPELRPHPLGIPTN

With CCCCN1CC=C(c2cn(S(=O)(=O)c3ccc4cccnc4c3)c3ccc(OC)cc23)CC1 the Ki [1] was 219 nM.

Compound Cc1c(C2=CCNCC2)c2ccccc2n1S(=O)(=O)c1ccc2cccnc2c1 has a Ki [1] of 18 nM.

In the case of CCCN1CC=C(c2cn(S(=O)(=O)c3ccc4cccnc4c3)c3ccc(OC)cc23)CC1, the Ki [1] is reported as 247 nM.

Compound O=S(=O)(c1cccc2ncccc12)n1cc(C2=CCNCC2)c2cc(Cl)ccc21 has a Ki [1] of 11 nM.

Work on O=S(=O)(c1ccc2cccnc2c1)n1cc(C2=CCNCC2)c2ccc(Cl)cc21 yielded a Ki [1] of 22 nM.

Work on O=S(=O)(c1cc2ccccc2cn1)n1cc(C2=CCNCC2)c2ccccc21 yielded a Ki [1] of 12 nM.

CSc1nn2c(C)cc(C)nc2c1S(=O)(=O)c1ccccc1 gave a Ki [2] of 2.1 nM.

With O=S(=O)(c1cc2ccccc2cn1)n1cc(C2=CCNCC2)c2ccc(Cl)cc21 the Ki [1] was 102 nM.

In the case of O=S(=O)(c1ccc2ncccc2c1)n1cc(C2=CCNCC2)c2ccc(Cl)cc21, the Ki [1] is reported as 112 nM.

O=S(=O)(c1cncc2ccccc12)n1cc(C2=CCNCC2)c2ccccc21 gave a Ki [1] of 5 nM.

Compound COc1ccc2c(c1)c(C1=CCNCC1)cn2S(=O)(=O)c1cccc2ncccc12 has a Ratio Ki [3] of 70, a Ki [4] of 1550 nM and a Ki [5] of 2940 nM. The Ki [1] was 4 nM, the Ki [6] was 2350 nM and the Ratio Ki [7] was 70. The Ki [8] was 302 nM, the Ratio Ki [9] was 70 and the Ratio Ki [10] was 70.

With O=S(=O)(c1cnc2ccccc2c1)n1cc(C2=CCNCC2)c2ccc(Cl)cc21 the Ki [1] was 37 nM.

In the case of O=S(=O)(c1cnc2ccccc2c1)n1cc(C2=CCNCC2)c2ccccc21, the Ki [1] is reported as 13 nM.

In the case of O=S(=O)(c1ccccc1)c1cnc2c(N3CCNCC3)cccc2c1 [INTEPIRDINE], the Activity [11] is reported as “Active”, the Activity [12] is reported as “Active” and the Activity [13] is reported as “Active”. The Ki [14] was 0.234 nM, the Activity [15] was “Non-Toxic” and the minimal effective dose [16] was 3 mg/kg. For the same compound, the minimal effective dose [17] was 3 mg/kg.

Work on O=S(=O)(c1cnc2ccccc2c1)n1cc(C2=CCNCC2)c2cc(Cl)ccc21 yielded a Ki [1] of 11 nM.

For COc1ccc2c(c1)c(C1CCNCC1)cn2S(=O)(=O)c1cncc2ccccc12, the Ki [1] was 24 nM.

Work on COc1ccc2c(c1)c(C1=CCNCC1)cn2S(=O)(=O)c1ccc2ncccc2c1 yielded a Ki [1] of 14 nM.

For O=S(=O)(c1ccc2cccnc2c1)n1cc(C2=CCNCC2)c2cc(Cl)ccc21, the Ratio Ki [3] was 70, the Ki [4] was 2590 nM and the Ki [5] was 2470 nM. It also gave a Ki [1] of 9 nM, a Ki [6] of 7320 nM and a Ratio Ki [7] of 70. The Ki [8] was 1170 nM, the Ratio Ki [9] was 70 and the Ratio Ki [10] was 70.

With O=S(=O)(c1ccc2ncccc2c1)n1cc(C2=CCNCC2)c2ccccc21 the Ratio Ki [3] was 70, the Ki [4] was 1410 nM and the Ki [5] was 1870 nM. For the same compound, the Ki [1] was 20 nM, the Ki [6] was 6660 nM and the Ratio Ki [7] was 70. For the same compound, the Ki [8] was 1410 nM, the Ratio Ki [9] was 70 and the Ratio Ki [10] was 70.

Compound COc1ccc2c(c1)c(C1CCNCC1)cn2S(=O)(=O)c1ccc2cccnc2c1 has a Ki [1] of 30 nM.

For COc1ccc2c(c1)c(C1=CCNCC1)cn2S(=O)(=O)c1cnc2ccccc2c1, the Ki [1] was 8 nM.

Compound O=S(=O)(c1cncc2ccccc12)n1cc(C2=CCNCC2)c2cc(Cl)ccc21 has a Ki [1] of 18 nM.

For Cc1c(C2=CCNCC2)c2ccccc2n1S(=O)(=O)c1cc2ccccc2cn1, the Ki [1] was 20 nM.

Work on O=S(=O)(c1ccc2cccnc2c1)n1cc(C2=CCNCC2)c2ccccc21 yielded a Ki [1] of 7 nM.

In the case of COc1ccc2c(c1)c(C1=CCNCC1)cn2S(=O)(=O)c1cc2ccccc2cn1, the Ki [1] is reported as 6 nM.

Compound COc1ccc2c(c1)c(C1=CCN(C)CC1)cn2S(=O)(=O)c1ccc2cccnc2c1 has a Ki [1] of 82 nM.

Source: ChEMBL document CHEMBL4425120, “N1-Azinylsulfonyl-1H-indoles: 5-HT6 Receptor Antagonists with Procognitive and Antidepressant-Like Properties” (ACS Med Chem Lett, 2016)
